Hits are enriched below; roughly 1.7% of the tested compounds scored in any of these assays.
PfHsp90 yeast 2: growth inhibition of PfHsp90-expressing yeast, primary screen, antimalarial PfHsp90 inhibitor project, S. cerevisiae, BacTiter-Glo luminescence, single point, set 2. AID 504621, 2011. 310,000 tested, 0.32% active. BacTiter-Glo ATP, 48 h; yeast lacking PDR1 and PDR3 efflux regulators. inhibition, % at 9.4 µM;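 active means every replicate shows inhibition above about 80%, whatever the replicate mean, limit read from the data; inconclusive means mean inhibition reaches the set limit but some replicate falls short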;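 further: 0% = DMSO neutral controls and 100% = 20 µM radicicol positive controls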
SKKanGAS inh: S. pyogenes SKKanGAS growth inhibitors in kanamycin, primary screen, streptokinase expression inhibitor project, SKKanGAS strain, BacTiter-Glo luminescence | 6 h | inhibition, % at 7.5 µM | 300,000 tested, 1.3% active | AID 1662, 2009;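 active means mean replicate score, as percent of positive control median, at least 50; inconclusive means mean below 50 but one replicate at or above 50; inactive means mean and every replicate below 50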;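 further: strain carries kanamycin resistance gene driven by streptokinase promoter and grows in 40 µg/ml kanamycin; loss of luminescence reflects streptokinase promoter inhibition or plain growth inhibition; 0% = median of DMSO wells and 100% = positive control at its reference dose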
Rtt109 Vps75: inhibitors of C. albicans Rtt109/Vps75 HAT, primary screen, biochemical, ThioGlo CoA-SH fluorescence, plate reader; AID 540336, 2011; Histone acetyltransferase RTT109 (Candida albicans (strain SC5314 / ATCC MYA-2876)), …; inhibition, % at 34.9 µM; purified Rtt109/Vps75, 4 h; 330,000 tested, 0.16% active;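 active means inhibition of at least 50% in every replicate; inconclusive means best replicate reaches 50% inhibition but some replicates fall short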
Target sequence (Q5AAJ8 whole entry, looked up): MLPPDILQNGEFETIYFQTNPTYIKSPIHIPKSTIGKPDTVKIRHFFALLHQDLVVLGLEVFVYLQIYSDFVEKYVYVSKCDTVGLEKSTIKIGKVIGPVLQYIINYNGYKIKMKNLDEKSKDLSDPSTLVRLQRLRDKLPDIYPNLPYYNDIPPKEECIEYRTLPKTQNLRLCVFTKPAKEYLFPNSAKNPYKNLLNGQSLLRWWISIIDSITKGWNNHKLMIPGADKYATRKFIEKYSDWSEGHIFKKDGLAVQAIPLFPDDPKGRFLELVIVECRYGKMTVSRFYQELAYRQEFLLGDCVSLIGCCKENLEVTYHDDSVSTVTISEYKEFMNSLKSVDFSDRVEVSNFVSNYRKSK
FN deposit inh: inhibitors of fibronectin matrix deposition, primary screen, AH1F cells, Alexa488-fibronectin fluorescence, plate reader; AH1F fibroblasts, overnight; inhibition, % at 12.6 µM; 350,000 tested, 0.086% active;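 active means mean inhibition across replicates of 30% or more, regardless of how many single replicates reach that level; inconclusive means mean under 30% yet at least half of replicates reach 30%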;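 further: positive control wells lacked labelled fibronectin entirely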
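test system = AH1F fibroblasts assembling fluorescent fibronectin matrix | quantity = 10000 AH1F cells per well | buffer or medium = DMEM plus 2% serum, read in PBS | doses = single dose, pinned | incubation = 1 h cell attachment, overnight exposure to compound and label | detection = fluorescence at 485 nm excitation, 525 nm emission | read-out basis = inhibition from reduced deposited-fibronectin fluorescence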
PglD DTNB: C. jejuni PglD acetyltransferase inhibitors, primary screen, biochemical, DTNB colorimetric, single point. purified PglD enzyme, DTNB colorimetric CoA detection. 360,000 tested, 0.098% active. UDP-N-acetylbacillosamine N-acetyltransferase PglD (Campylobacter jejuni). inhibition, % at 12.5 µM; in the data active means inhibition above about 16%, passing the limit was not always enough; inconclusive means no clear call, values can overlap the other calls
CSC inhib: cancer stem cell viability inhibitors, primary screen, luminescence | cancer stem cell-like cells viability | inhibition, % at 7.5 µM | 300,000 tested, 1.1% active | AID 2717, 2010; in the data active means inhibition above about 75%; inconclusive means no clear call, values can overlap the other calls; tested in HMLE shEcad cells
Active calls of the source: *; i = inactive; ? = inconclusive; . = no result shown; + = active, no number.

SMILES	PfHsp90 yeast 2	SKKanGAS inh	Rtt109 Vps75	FN deposit inh	PglD DTNB	CSC inhib
CN(C)c1cc(Nc2ccc(O)cc2)c([N+](=O)[O-])c2nonc12	-1.0	-1.0	-5.8	8.2	-6.5	11.1
Cn1c(Oc2ccccc2NCc2cc(Br)ccc2O)cc(=O)n(C)c1=O	0.4	58.7*	3.5	.	-1.4	15.9
CCN(CC)S(=O)(=O)c1ccc(N/N=C/c2cc(OC)ccc2O)nc1	-21.4	-12.8	4.2	8.1	.	103.8*
O=c1c2c3c(sc2ncn1/N=C/c1ccc([N+](=O)[O-])o1)CCCC3	104.9*	3.0	2.4	.	-3.9	103.4*
CC(=NNC(=S)Nc1ccccc1Cl)c1ccccn1	99.3*	.	-3.9	22.8	.	.
Cc1ccc2c(Cl)cc(Cl)c(OCC(=O)NC(C)(C)C)c2n1	-56.4	49.9*	.	6.7	.	-3.4
C[C@H]1CN([C@@H](C)CO)S(=O)(=O)c2ccc(-c3cncnc3)cc2O[C@@H]1CN(C)C	.	.	.	.	-2.9	.
COc1ccc(CN2C(=O)c3ccccc3C(/C=N/OCc3ccc(Cl)cc3)C2=O)cc1 (centres undefined)	-15.9	97.0*	-24.0	.	-10.0	.
CC(C)(C)NC(=O)Cn1nnc(-c2ccc(Cl)cc2)n1	.	-11.1	-7.4	.	-1.8	-1.7
Cc1ccc2nc(Nc3nc(CSc4nc5ccccc5s4)cc(=O)[nH]3)nc(C)c2c1	20.7	18.2	0.5	.	-10.6	1.6
COc1ccc(/C=C2\CCC/C(=C\C=N\N(C)C)C2=O)cc1	23.8	5.6	0.3	7.7	.	85.6*
O=C(COc1ccc(-c2ccccc2)cc1)N/N=C/c1ccccc1Br	7.7	19.1	.	-3.4	0.4	30.6
COc1ccccc1C#Cc1cnc2c(c1)C(=O)N([C@@H](C)CO)C[C@H](C)[C@@H](CN(C)C)O2	.	.	.	2.9	-2.5	.
Cc1ccc(Nc2nc(N)c([N+](=O)[O-])c(N3CCCC(C)C3)n2)cc1C (centres undefined)	132.1*	42.7	-7.5	.	2.9	39.5
c1ccc(Nc2nc3ccccc3[nH]2)nc1	-25.3	62.2*	15.3	.	-1.7	5.1
Cc1ccc(CNc2cnn(C34CC5CC(CC(C5)C3)C4)c(=O)c2Cl)cc1	-14.3	0.7	6.6	-6.4	.	78.3*
O=C(NC(c1ccccc1)c1c(O)ccc2ccccc12)c1ccccc1Cl (centres undefined)	-7.8	.	4.5	-11.7	-2.1	18.6
CCOC(=O)c1c(C)oc2c1c(C(c1cccnc1)N1CCCCC1)c(O)c1ccccc12 (centres undefined)	.	1.2	6.2	.	.	28.8
O=c1cc(-c2ccc(O)cc2)oc2c(-c3c(O)cc(O)c4c(=O)cc(-c5ccc(O)cc5)oc34)c(O)cc(O)c12	2.4	.	0.5	.	-1.2	.
COc1ccc(OCCCC(=O)Nc2nc(-c3ccccn3)cs2)cc1	0.2	72.8*	2.0	-2.9	-0.3	20.3
Nc1c(Cl)ncnc1N/N=C/c1ccc2ccccc2n1	-5.3	.	9.9	-8.4	.	101.6*
CC(=O)N(C)C[C@H]1Oc2ncc(-c3ccc(C)cc3)cc2C(=O)N([C@H](C)CO)C[C@H]1C	.	.	.	.	-1.6	.
COc1cccc(OC)c1C(=O)Nc1cccc(-c2ccc(N3CCOCC3)nn2)c1	.	2.9	51.5*	1.2	-7.4	-9.5
Cc1cc(NCCCO)n2nc(-c3cccs3)cc2n1	-5.7	4.0	-4.7	-9.8	.	-7.0
CC1=CC(=O)[C@@H](O)[C@@H](c2ccccc2Br)N1C	21.2	.	9.9	+	-0.3	.
SMILES	PfHsp90 yeast 2	SKKanGAS inh	Rtt109 Vps75	FN deposit inh	PglD DTNB	CSC inhib
O=C(NCc1ccccc1)c1nc(S(=O)(=O)Cc2ccccc2)ncc1Cl	-20.8	-9.4	?	25.3	-0.9	51.9
O=c1c2cc(Cl)ccc2nc(-c2ccccc2)n1O	11.8	25.7	-3.1	.	.	-5.1
O=C(NCC[C@@H]1CC[C@@H](NS(=O)(=O)c2cccc(F)c2)[C@H](CO)O1)C1CCC1	.	.	.	.	4.1	.
CC(=O)O[C@H]1CC[C@]2(C)[C@H]3CC=C4[C@@H]5[C@@H](C)[C@H](C)CC[C@]5(C(=O)O)CC[C@@]4(C)[C@]3(C)CC[C@H]2C1(C)C	.	107.2*	.	.	.	-16.5
CC(C)c1c(C#N)c(N)nc(SCC(=O)c2cc3ccccc3oc2=O)c1C#N	-19.0	13.8	5.7	-3.4	-2.1	3.2
Nc1nc(-c2ccccc2)c(N=Nc2cccc3ccccc23)s1	-3.9	57.4*	-3.8	7.2	.	55.5
Cc1cccc(N(Cc2cc(=O)[nH]c3ccccc23)C(=O)CCl)c1	10.6	-2.9	-15.0	-6.9	.	104.7*
CCC[C@H](CN[C@@H](CNC)[C@H](C)CC)NCCc1cc(C(F)(F)F)cc(C(F)(F)F)c1	0.4	50.5*	1.0	6.2	-8.8	59.3
CN1C(=O)c2cc(NC(=O)c3cccc(F)c3)ccc2OC[C@H]2O[C@H](CC(=O)NCc3ccccc3)CC[C@@H]21	.	.	.	-25.0	5.3	.
O=C(Nc1cc(F)ccc1F)N[C@@H]1CC[C@H](CCn2cc(C3CC3)nn2)O[C@H]1CO	.	.	.	-4.7	3.6	.
CNC(=O)C1=C[C@H](c2ccc(C(=O)OC)cc2)C[C@H](OCCCCO)O1	.	.	.	.	7.4	.
O=C(Nc1ccc2c(c1)[C@H]1C[C@@H](CC(=O)N3CCOCC3)O[C@@H](CO)[C@H]1O2)c1cccnc1	.	.	.	-5.5	2.8	.
COc1ccc(NC(=O)Nc2ccc3c(c2)CC(=O)N([C@H](C)CO)C[C@@H](C)[C@H](CN(C)Cc2ccc(-c4ccccc4)cc2)O3)cc1	.	.	.	.	-1.6	.
COc1cc(OC)cc(-c2cc3ccc(OC)cc3cn2)c1	22.6	.	5.9	5.8	7.5	93.5*
Cc1ccc(Cc2cnc(NC(=O)C3CCCO3)s2)cc1 (centres undefined)	9.2	3.7	-9.1	.	-0.1	-2.9
O=[N+]([O-])c1ccc(N/N=C/c2cccc(O)c2O)cc1	0.5	-3.5	6.9	8.0	-1.7	95.6*
O=C(O)c1ccc(N=NNc2cccc([N+](=O)[O-])c2)cc1	-10.8	6.4	21.7	2.1	5.6	24.1
O=C(c1ccccc1F)N1C[C@H]2[C@@H](c3ccccc31)[C@H](CO)N2C(=O)c1cccnc1	.	.	.	.	-0.3	.
CC=Cc1ccc2n(c1=O)C[C@@H]1[C@@H](CO)[C@H](C(=O)NCCC)N(C(=O)C3CCOCC3)[C@H]21 (mixture of isomers)	.	.	.	.	-0.5	.
CCCCCCn1c(=O)[nH]c2nc3cc(N)ccc3nc2c1=O	.	24.6	.	-24.5	.	81.8*

Compound activity: PubChem BioAssay, Broad Institute
